This note sets out measurements from ChEMBL document CHEMBL3352256 (J Med Chem, 2014).

The nature of experiment [1]: Inhibition of HTLV-1 protease. Further details: species or system Human T-cell leukemia virus type I.
The subject of experiment [2] is Human T-cell leukemia virus type I. Kind of experiment: Inhibition of HTLV-1 protease at 80 uM using (RE(Edans)TKVLVVQPK(Dabsyl)R) substrate by fluorescence-based assay. The gist of the method: (§1)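 HTLV-1 PR (aspartic protease, homodimer) activity was measured in a fluorescence-based assay. Inhibitors were tested at 80, 40 and 8 μM, and the read-out was percent inhibition. A percentage efficiency index (PEI) was then calculated from the percent inhibition value and the molecular weight.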

For experiment [3] the test system is unchanged. Kind of experiment: Inhibition of HTLV-1 protease at 40 uM using (RE(Edans)TKVLVVQPK(Dabsyl)R) substrate by fluorescence-based assay. The gist of the method: as §1
The test system is the same in experiment [4]. Briefly: Inhibition of HTLV-1 protease at 8 uM using (RE(Edans)TKVLVVQPK(Dabsyl)R) substrate by fluorescence-based assay. The gist of the method:
as §1

Structures are written as SMILES.

For `CC(C)(C)NC(=O)[C@@H]1CN(Cc2cccnc2)CCN1C[C@@H](O)C[C@@H](Cc1ccccc1)C(=O)N[C@H]1c2ccccc2C[C@H]1O`, the Ki (as a rule, the equilibrium dissociation constant of an inhibitor or competing ligand from its target) in experiment [1] came out at 3.5 µM. In addition, the values for the inhibition in experiment [2], in experiment [3] and in experiment [4] were 95.4%, 91.2% and 71.8%, respectively.
In turn, `CC(C)(C)NC(=O)[C@@H]1C[C@@H]2CCCC[C@@H]2CN1C[C@@H](O)[C@H](Cc1ccccc1)NC(=O)[C@H](CC(N)=O)NC(=O)c1ccc2ccccc2n1` came in with an inhibitory constant (Ki) in experiment [1] above 20 µM.
Compound `CC(C)CN(C[C@@H](O)[C@H](Cc1ccccc1)NC(=O)O[C@H]1CCOC1)S(=O)(=O)c1ccc(N)cc1` came in with a Ki in experiment [1] above 20 µM.
For `CC(C)(C)NC(=O)[C@@H]1CNCCN1C[C@@H](O)C[C@@H](Cc1ccccc1)C(=O)N[C@H]1c2ccccc2C[C@H]1O`, the values for the inhibition in experiment [2], in experiment [3] and in experiment [4] were 60.8%, 45.1% and 16.8%, respectively.
On to `Cc1c(O)cccc1C(=O)N[C@@H](CSc1ccccc1)[C@H](O)CN1C[C@H]2CCCC[C@H]2C[C@H]1C(=O)NC(C)(C)C`, for which the Ki in experiment [1] was above 20 µM.
